Residues, ends and D or L forms follow the SMILES beside them.
Assays:
Homo sapiens [1] = species: Homo sapiens; test: Binding affinity to RBC membrane receptor in 1 mg/mL chymotrypsin pretreated human RBC relative to untreated RBC
In short: (§1)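 Human RBCs (60% hematocrit) treated 1 h at 37 °C with neuraminidase (150 μU/mL), chymotrypsin (1 mg/mL) or trypsin (1 mg/mL). Standard radiolabeled-peptide binding then run on treated cells at 20% hematocrit. Binding expressed relative to untreated RBCs set as 100%.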

Homo sapiens [2] = species: Homo sapiens; test: Binding affinity to RBC membrane receptor in 150 uU/mL neuraminidase pretreated human RBC relative to untreated RBC; in short: as §1
Homo sapiens [3] = species: Homo sapiens; test: Binding affinity to RBC membrane receptor in human RBC assessed as specific binding activity measured as ratio of specifically bound peptide/added peptide by gamma counter
In short: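 1 × 10^8 healthy-donor RBCs incubated in triplicate with four rising concentrations of 125I-peptide (0-560 nM), with or without unlabeled peptide, then washed in HBS (pH 7.4) and gamma-counted. Specific binding (total minus nonspecific) plotted against added peptide; the slope is the specific binding activity. The HABP cutoff is ≥2%.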

Plasmodium falciparum [4] = test: Antiplasmodial activity against Plasmodium falciparum FCB2 assessed as inhibition of merozoite invasion of human erythrocytes at 200 uM after 18 hrs using hydroethidine staining by flow cytometry; format: functional; settings: FCB2, 18 h
In short: (§2)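 Schizont-synchronized P. falciparum FCB-2 cultures incubated in triplicate with peptide (100 and 200 μM) using normal RBCs or, for the neuraminidase line, neuraminidase-treated RBCs. 37 °C for 18 h under 5% O2, 5% CO2, 90% N2. Cells washed with PBS, hydroethidine-labeled, read by flow cytometry (FL2). Inhibition controls were EGTA- and chloroquine-treated infected RBCs; uninfected RBCs served as invasion control.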

Homo sapiens [5] = species: Homo sapiens; test: Binding affinity to RBC membrane receptor in 1 mg/mL trypsin pretreated human RBC relative to untreated RBC; in short: as §1
Plasmodium falciparum [6] = test: Antiplasmodial activity against Plasmodium falciparum FCB2 assessed as inhibition of merozoite invasion of neuraminidase pretreated human erythrocytes at 200 uM after 18 hrs using hydroethidine staining by flow cytometry; format: functional; in short: as §2

Row | Compound | Activity (Homo sapiens [3]) [%] | other results
1 | CC[C@H](C)[C@H](NC(=O)[C@H](CC(N)=O)NC(=O)[C@H](CCCCN)NC(=O)[C@H](CCC(=O)O)NC(=O)[C@H](CC(N)=O)NC(=O)[C@@H](NC(=O)[C@H](Cc1cnc[nH]1)NC(=O)[C@H](CCC(=O)O)NC(=O)[C@H](CC(N)=O)NC(=O)[C@H](CC(N)=O)NC(=O)[C@@H](NC(=O)[C@H](CC(N)=O)NC(=O)[C@H](CC(N)=O)NC(=O)[C@H](CCC(=O)O)NC(=O)[C@H](CC(N)=O)NC(=O)[C@@H](NC(=O)[C@H](Cc1cnc[nH]1)NC(=O)[C@H](CCC(=O)O)NC(=O)[C@H](CC(N)=O)NC(=O)[C@@H](N)CC(N)=O)[C@H](C)O)[C@@H](C)CC)[C@H](C)O)C(=O)N[C@@H](Cc1ccc(O)cc1)C(=O)O | < 2 | 
2 | CC[C@H](C)[C@H](NC(=O)[C@H](Cc1ccc(O)cc1)NC(=O)[C@H](CCC(=O)O)NC(=O)[C@H](Cc1ccc(O)cc1)NC(=O)[C@H](CCC(=O)O)NC(=O)[C@H](CCCCN)NC(=O)[C@H](C)NC(=O)[C@H](C)NC(=O)[C@H](CC(N)=O)NC(=O)[C@@H](NC(=O)[C@H](C)NC(=O)[C@H](CC(N)=O)NC(=O)[C@H](CC(N)=O)NC(=O)[C@H](CO)NC(=O)[C@H](CC(N)=O)NC(=O)[C@H](NC(=O)[C@@H](N)Cc1ccccc1)[C@@H](C)CC)C(C)C)C(=O)N[C@H](C(=O)N[C@@H](CCCCN)C(=O)N[C@@H](Cc1ccc(O)cc1)C(=O)O)[C@@H](C)CC | < 2 | 
3 | H-CIKQTYNNNKSIESLKLKIN-OH | < 2 | 
4 | H-EHTIYTLYQEIKTNLENIEQ-OH | > 2 | inhibition at 200 µM (Plasmodium falciparum [4]): 72%; inhibition at 200 µM (Plasmodium falciparum [6]): 71%
5 | H-EKGKRGTSRNNNIHTNENNIY-OH | < 2 | 
6 | H-FDQINQKYDDLTKNINQMND-OH | < 2 | 
7 | H-HIKQILINYIQECKPIQNIS-OH | < 2 | 
8 | H-IFQKEFSEADNAHSEEKEEY-OH | < 2 | 
9 | H-IIKNITSIYYKINILNILII-OH | < 2 | 
10 | H-IQHYQTKFNINTNTKQLQQL-OH | < 2 | 
11 | H-KANLQDRDIKYIVQNNDANN-OH | < 2 | 
12 | H-KEIKKVLPQLYIPKNEQEYI-OH | < 2 | 
13 | H-KIHTLEELKILTQEINDKNVY-OH | < 2 | 
14 | H-KINNNLKDITHIVINDNNTLY-OH | < 2 | 
15 | H-KNSQNQHDINKTHHTNNNYD-OH |  | inhibition at 200 µM (Plasmodium falciparum [4]): 37%; inhibition at 200 µM (Plasmodium falciparum [6]): 3%
16 | H-LNIKDKDEKKRKNDNLINNY-OH | < 2 | 

Row | Compound | Activity (Homo sapiens [3]) [%] | other results
17 | H-LPEHIKQKSVSELNIYMKQI-OH | > 2 | inhibition at 200 µM (Plasmodium falciparum [4]): 41%; inhibition at 200 µM (Plasmodium falciparum [6]): 42%
18 | H-LQLLKDIKEIQTKQIDTKINY-OH | < 2 | 
19 | H-MLETTKEQILLLWNNKKISQY-OH | > 2 | 
20 | H-NEEENEMGYGITNKRKNSET-OH | < 2 | inhibition at 200 µM (Plasmodium falciparum [4]): 43%; inhibition at 200 µM (Plasmodium falciparum [6]): 40%
21 | H-NGQKLKTDIILNSFVQINSSY-OH | < 2 | 
22 | H-NHVELYIKNFQKNKIQIHKN-OH | < 2 | 
23 | H-NILMDEIENYVKKYTESNRI-OH | > 2 | Activity (Homo sapiens [1]): 169%; Activity (Homo sapiens [2]): 94.3%; inhibition at 200 µM (Plasmodium falciparum [4]): 46%; Activity (Homo sapiens [5]): 220%; inhibition at 200 µM (Plasmodium falciparum [6]): 49%
24 | H-NISQNYNNHSLSFVHSINNH-OH | < 2 | 
25 | H-NNLKDNIQININNIKSIIRNY-OH | < 2 | 
26 | H-NTTETQLNHIKQNINHFKYF-OH | > 2 | Activity (Homo sapiens [1]): 135%; Activity (Homo sapiens [2]): 89.5%; inhibition at 200 µM (Plasmodium falciparum [4]): 97%; Activity (Homo sapiens [5]): 55.5%; inhibition at 200 µM (Plasmodium falciparum [6]): 97%
27 | H-NYEHPNNYQQKNDEKISLQH-OH | < 2 | 
28 | H-QFYINEKNYNNNHDDHNDDH-OH | < 2 | 
29 | H-QNYNQENQEKSKMIDSENEK-OH |  | inhibition at 200 µM (Plasmodium falciparum [4]): 39%; inhibition at 200 µM (Plasmodium falciparum [6]): 37%
30 | H-YNTSSQQKNNLHTNNNSNSR-OH | < 2 | 
31 | H-YTTFKYLQTLNKSLYDSIYK-OH | < 2 | 

Second part, led by results:

Row | Activity (Homo sapiens [3]) [%] | Compound | other results
32 | > 2 | CC[C@H](C)[C@H](NC(=O)[C@H](Cc1cnc[nH]1)NC(=O)[C@H](CO)NC(=O)[C@@H]1CCCN1C(=O)[C@H](CCC(N)=O)NC(=O)[C@@H](NC(=O)[C@@H](N)CC(C)C)[C@@H](C)CC)C(=O)N[C@@H](Cc1cnc[nH]1)C(=O)N[C@@H](CC(C)C)C(=O)N[C@@H](Cc1cnc[nH]1)C(=O)N[C@@H](CCCCN)C(=O)N[C@@H](CCSC)C(=O)N[C@@H](CCCCN)C(=O)N[C@@H](CC(C)C)C(=O)N1CCC[C@H]1C(=O)N[C@H](C(=O)N[C@H](C(=O)N[C@@H](CCC(N)=O)C(=O)N[C@@H](CCC(N)=O)C(=O)N[C@@H](CCC(N)=O)C(=O)N[C@@H](Cc1ccc(O)cc1)C(=O)O)[C@H](C)O)[C@@H](C)CC | Activity (Homo sapiens [1]): 209%; Activity (Homo sapiens [2]): 152%; inhibition at 200 µM (Plasmodium falciparum [4]): 48%; Activity (Homo sapiens [5]): 79.4%; inhibition at 200 µM (Plasmodium falciparum [6]): 43%
33 | < 2 | CC[C@H](C)[C@H](NC(=O)[C@@H](NC(=O)[C@H](CCCNC(=N)N)NC(=O)[C@H](CCC(N)=O)NC(=O)[C@H](CO)NC(=O)[C@@H](NC(=O)[C@H](CC(N)=O)NC(=O)[C@@H](NC(=O)[C@@H](NC(=O)[C@@H](N)CCCCN)[C@@H](C)O)[C@@H](C)CC)[C@H](C)O)[C@@H](C)O)C(=O)N[C@@H](CC(=O)O)C(=O)N[C@@H](CC(=O)O)C(=O)N[C@@H](CO)C(=O)N[C@@H](CC(N)=O)C(=O)N[C@@H](CCSC)C(=O)N[C@@H](CC(=O)O)C(=O)N[C@@H](CCCNC(=N)N)C(=O)N[C@@H](CC(N)=O)C(=O)N[C@@H](CC(N)=O)C(=O)N[C@@H](CCCNC(=N)N)C(=O)N[C@@H](Cc1ccc(O)cc1)C(=O)O | 
34 | < 2 | CC[C@H](C)[C@H](NC(=O)[C@H](CCC(N)=O)NC(=O)[C@H](CCC(N)=O)NC(=O)[C@H](CO)NC(=O)[C@H](Cc1ccc(O)cc1)NC(=O)[C@H](CC(N)=O)NC(=O)[C@@H](NC(=O)[C@H](CC(N)=O)NC(=O)[C@H](Cc1cnc[nH]1)NC(=O)[C@@H](NC(=O)[C@H](Cc1ccccc1)NC(=O)[C@@H](NC(=O)[C@H](CC(=O)O)NC(=O)[C@@H](N)CO)C(C)C)[C@H](C)O)[C@@H](C)CC)C(=O)N[C@@H](CC(C)C)C(=O)N[C@@H](CC(N)=O)C(=O)N[C@@H](Cc1ccc(O)cc1)C(=O)N[C@@H](CO)C(=O)N[C@@H](CCC(N)=O)C(=O)N[C@@H](C)C(=O)O | 
35 | < 2 | CC[C@H](C)[C@H](NC(=O)[C@H](Cc1ccccc1)NC(=O)[C@H](Cc1ccccc1)NC(=O)[C@H](Cc1ccccc1)NC(=O)[C@H](C)NC(=O)[C@@H](NC(=O)[C@H](CO)NC(=O)[C@H](CO)NC(=O)[C@@H](N)CS)[C@H](C)O)C(=O)N[C@@H](CCCCN)C(=O)N[C@@H](CC(N)=O)C(=O)N[C@@H](CO)C(=O)N[C@@H](CC(N)=O)C(=O)N[C@@H](CCC(=O)O)C(=O)N1CCC[C@H]1C(=O)N[C@@H](Cc1cnc[nH]1)C(=O)N[C@@H](Cc1cnc[nH]1)C(=O)N[C@H](C(=O)N[C@@H](Cc1ccccc1)C(=O)N[C@@H](CC(N)=O)C(=O)N[C@@H](Cc1ccc(O)cc1)C(=O)O)[C@@H](C)CC | 
36 | < 2 | CC[C@H](C)[C@H](NC(=O)[C@H](Cc1ccc(O)cc1)NC(=O)[C@H](CCC(=O)O)NC(=O)[C@H](CC(N)=O)NC(=O)[C@@H](NC(=O)[C@H](CCCCN)NC(=O)[C@@H](N)CCCCN)C(C)C)C(=O)N[C@@H](CC(N)=O)C(=O)N[C@@H](CC(N)=O)C(=O)N[C@@H](CO)C(=O)N[C@@H](CC(=O)O)C(=O)N[C@@H](CS)C(=O)N[C@@H](Cc1cnc[nH]1)C(=O)N[C@@H](CC(C)C)C(=O)N[C@H](C(=O)N[C@@H](CS)C(=O)N[C@@H](CO)C(=O)N[C@@H](CCCCN)C(=O)N[C@@H](Cc1ccc(O)cc1)C(=O)N[C@@H](CCCCN)C(=O)O)[C@@H](C)O (H-KKVNEYINNSDCHLTCSKYK-OH) | 
37 | < 2 | H-DDNFIEYNILNADPDLRSHF-OH | 
38 | < 2 | H-DIENIIKQNEHTESYKNLDT-OH | 
39 | < 2 | H-DYSLLKLSYNKNQDIYKNIQ-OH | 
40 | < 2 | H-EDEDENENEVENENEDFNDIY-OH | 
41 | < 2 | H-EKIGLRQMENRLKGKYEEIK-OH | 
42 | < 2 | H-ELIPITQQIQTKMYTTNNIE-OH | 
43 | > 2 | H-FKQILELKEKEHYITNKHTY-OH | inhibition at 200 µM (Plasmodium falciparum [4]): 46%; inhibition at 200 µM (Plasmodium falciparum [6]): 47%
44 | < 2 | H-FMQNETFKKNIDDKIKEMNNY-OH | 
45 | < 2 | H-HKINNYSHNIEDLINQLQHK-OH | 
46 | < 2 | H-INNLMIISFDKNKSSDLMLQY-OH | 
47 | < 2 | H-IQERNQNNQIVKELKYNKQI-OH | 
48 | < 2 | H-IQNHKNKQETKLNTTTIQELY-OH | 
49 | < 2 | H-IRKIYDIETIYQNDLHNIEE-OH | 
50 | < 2 | H-ITLLVSRKQLIYIEYIYFIN-OH | 
51 | < 2 | H-KYNLPQERIIKNYNHNGINN-OH | 
52 | < 2 | H-LPVYFDEVEDEVEDEVEDED-OH | 
53 | > 2 | H-MLSIFQDTKYGKHKNQQILS-OH | Activity (Homo sapiens [1]): 93.2%; Activity (Homo sapiens [2]): 200%; inhibition at 200 µM (Plasmodium falciparum [4]): 52%; Activity (Homo sapiens [5]): 93%; inhibition at 200 µM (Plasmodium falciparum [6]): 42%
54 | < 2 | H-NLTNSTQEYINQIKAIPTNL-OH | 
55 | < 2 | H-NNEHANEKNIYNEHTNENNI-OH | 
56 | < 2 | H-PPNSPFRSYYDKNLNKDINE-OH | 
57 | < 2 | H-QEFNKKIQHFKEETQIMIWKY-OH | 
58 | < 2 | H-QENITTFENQYKDLIIKMNH-OH | 
59 | < 2 | H-TCHSIQTLLNNLISSKIIFKY-OH | 
60 | < 2 | H-TFNMYYNDIQQIKIKINQNE-OH | 
61 | < 2 | H-YNNNHDKQNEHKYNQGKSSG-OH | 
